Experiments:
Human alphaherpesvirus 1 = assay: Antiviral activity against herpes simplex virus type 1 (HSV-1) was performed by HSV-1 ELISA assays.; assay type: functional, organism-based
In short: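 HSV-1 strain KOS (used in most experiments); ELISA read-out, quadruplicate wells; IC50 from linear regression of percent inhibition against log drug concentration.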

HFF = assay: Cytotoxicity produced in human foreskin fibroblasts (HFF) cells was estimated by visual scoring of cells unaffected by virus infection in the plaque-reduction assay.; assay type: ADME, cell-based
In short: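 Uninfected HFF cells in the HCMV plaque-reduction plates, examined at 30-fold magnification; drug-induced cytopathology scored 0–4 on the day of staining for plaque counting.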

Human betaherpesvirus 5 [1] = assay: Antiviral activity against human cytomegalovirus (HCMV) in plaque reduction assay; assay type: functional, organism-based
In short: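 HCMV Towne strain (plaque-purified P0) on HFF monolayers; inoculum ~100 PFU in 0.2 mL; compounds dissolved in overlay medium; plaques counted after staining; IC50 from linear regression of percent inhibition vs log concentration; averages of duplicate or triplicate experiments.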

Human betaherpesvirus 5 [2] = assay: Antiviral activity against human cytomegalo virus (HCMV) in yield reduction assay; assay type: functional
Human betaherpesvirus 5 [3] = assay: Antiviral activity against human cytomegalovirus (HCMV) in yield reduction assay; assay type: functional
KB [4] = assay: Inhibitory activity against growth of human epidermoid oral carcinoma KB cell line; assay type: functional, cell-based
In short: (§1)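 KB cells grown in MEM with Hank's salts plus 10% calf serum; logarithmically growing cells, staining-based growth read-out, quadruplicate assays; IC50 from linear regression of percent inhibition vs log drug concentration.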

KB [5] = assay: Inhibitory activity against growth of KB cell.; assay type: functional, cell-based; conditions: Homo sapiens; in short: as §1

| Structure (SMILES) | IC50 (Human alphaherpesvirus 1) | IC50 (HFF) | IC50 (Human betaherpesvirus 5 [1]) | IC90 (Human betaherpesvirus 5 [2]) | IC90 (Human betaherpesvirus 5 [3]) | IC50 (KB [4]) | IC50 (KB [5]) |
| --- | --- | --- | --- | --- | --- | --- | --- |
| CSc1nc2ccc(Cl)cc2n1C1O[C@H](CO)[C@@H](O)[C@H]1O (stereo partly specified) | < 100 µM | > 100 µM | > 100 µM |  |  |  |  |
| OC[C@H]1O[C@@H](n2c(Cl)nc3cc(Cl)c(Cl)cc32)[C@H](O)[C@@H]1O |  |  | 2.8 µM | 1.3 µM |  |  |  |
| OC[C@H]1OC(n2c(SCc3ccccc3)nc3ccc(Cl)cc32)[C@H](O)[C@@H]1O (stereo partly specified) | > 100 µM | > 100 µM | > 100 µM |  |  |  |  |
| OC[C@H]1O[C@@H](n2cnc3cc(Cl)c(Cl)cc32)[C@H](O)[C@@H]1O [DICHLORORIBOBENZIMIDAZOLE] |  |  |  |  | 19 µM |  |  |
| OC[C@H]1O[C@@H](n2c(=S)[nH]c3ccc(Cl)cc32)[C@H](O)[C@@H]1O | > 100 µM | > 100 µM | > 100 µM |  |  | > 100 µM |  |
| O=[N+]([O-])c1ccc2[nH]c(Cl)nc2c1 | 21 µM | 20 µM | 6 µM |  |  |  |  |
| COc1nc2ccc(Cl)cc2n1C1O[C@H](CO)[C@@H](O)[C@H]1O (stereo partly specified) | > 100 µM | > 100 µM | > 100 µM |  |  | > 100 µM |  |
| OC[C@H]1OC(n2c(Cl)nc3cc(Cl)ccc32)[C@H](O)[C@@H]1O (stereo partly specified) | > 100 µM | > 100 µM | 150 µM |  | 100 µM |  |  |
| OC[C@H]1OC(n2c(Cl)nc3ccc(Cl)cc32)[C@H](O)[C@@H]1O (stereo partly specified) | > 100 µM | > 100 µM | 58 µM |  | 52 µM |  |  |
| Nc1nc2c(ncn2COC(CO)CO)c(=O)[nH]1 [GANCICLOVIR] |  | > 100 µM |  | 1.6 µM |  |  | > 100 µM |
| Nc1ccc2nc(Cl)n(C3O[C@H](CO)[C@@H](O)[C@H]3O)c2c1 (stereo partly specified) | > 100 µM | > 300 µM | > 100 µM |  |  |  |  |
| Nc1ccc2c(c1)nc(Cl)n2C1O[C@H](CO)[C@@H](O)[C@H]1O (stereo partly specified) |  | > 300 µM | > 300 µM |  |  |  |  |
